What was measured:
Format in all cases: functional
Cavia porcellus [1] = organism: Cavia porcellus; assay: Effect on the contractile force of spontaneously beating atria from Reserpine-treated guinea pigs as percentage variation from the control at concentration of 10E-5 M
How it was run: (§1)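 Atria from reserpine-treated guinea pigs (reserpine 2 mg/kg ip, 48 and 24 h before death; only tyramine-unresponsive preparations used). Bath solution at 29 °C, gassed 95% O2/5% CO2, pH 7.5, resting tension […]. After 90 min equilibration, compound added cumulatively, 5 min per concentration. Isometric developed-tension amplitude or beating rate given as % variation from untreated control. Mean ± SEM, 6-10 assays.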

Cavia porcellus [2] = organism: Cavia porcellus; assay: Effect on the contractile force of spontaneously beating atria from Reserpine-treated guinea pigs as percentage variation from the control at concentration of 10E-6 M; how it was run: as §1
Cavia porcellus [3] = organism: Cavia porcellus; assay: Effect on the contractile force of spontaneously beating atria from Reserpine-treated guinea pigs as percentage variation from the control at concentration of 3 x 10E-4 M; how it was run: as §1
Cavia porcellus [4] = organism: Cavia porcellus; assay: Effect on the contractile force of spontaneously beating atria from Reserpine-treated guinea pigs as percentage variation from the control at concentration of 3 x 10E-5 M; how it was run: as §1
Cavia porcellus [5] = organism: Cavia porcellus; assay: Effect on the contractile force of spontaneously beating atria from Reserpine-treated guinea pigs as percentage variation from the control at concentration of 3 x 10E-6 M; how it was run: as §1
Cavia porcellus [6] = organism: Cavia porcellus; assay: Effect on the frequency rate of spontaneously beating atria from Reserpine-treated guinea pigs as percentage variation from the control at concentration of 10E-3 M; how it was run: as §1
Cavia porcellus [7] = organism: Cavia porcellus; assay: Effect on the frequency rate of spontaneously beating atria from Reserpine-treated guinea pigs as percentage variation from the control at concentration of 10E-4 M; how it was run: as §1
Cavia porcellus [8] = organism: Cavia porcellus; assay: Effect on the frequency rate of spontaneously beating atria from Reserpine-treated guinea pigs as percentage variation from the control at concentration of 10E-5 M; how it was run: as §1
Cavia porcellus [9] = organism: Cavia porcellus; assay: Effect on the frequency rate of spontaneously beating atria from Reserpine-treated guinea pigs as percentage variation from the control at concentration of 10E-6 M; how it was run: as §1
Cavia porcellus [10] = organism: Cavia porcellus; assay: Compound was evaluated for its effect on the frequency rate of spontaneously beating atria from Reserpine-treated guinea pigs as percentage variation from the control at concentration of 3 x 10E-4 M; how it was run: as §1
Cavia porcellus [11] = organism: Cavia porcellus; assay: Compound was evaluated for its effect on the frequency rate of spontaneously beating atria from Reserpine-treated guinea pigs as percentage variation from the control at concentration of 3 x 10E-5 M; how it was run: as §1
Cavia porcellus [12] = organism: Cavia porcellus; assay: Compound was evaluated for its effect on the frequency rate of spontaneously beating atria from Reserpine-treated guinea pigs as percentage variation from the control at concentration of 3 x 10E-6 M; how it was run: as §1
Cavia porcellus [13] = organism: Cavia porcellus; assay: Effect on the contractile force of spontaneously beating atria from Reserpine-treated guinea pigs as percentage variation from the control at concentration of 10E-3 M; how it was run: as §1
Cavia porcellus [14] = organism: Cavia porcellus; assay: Effect on the contractile force of spontaneously beating atria from Reserpine treated guinea pigs as percentage variation from the control at concentration of 10E-4 M; how it was run: as §1

Row | SMILES | Variation (Cavia porcellus [1]) | Variation (Cavia porcellus [2]) | Variation (Cavia porcellus [3]) | Variation (Cavia porcellus [4]) | Variation (Cavia porcellus [5]) | Variation (Cavia porcellus [6]) | Variation (Cavia porcellus [7]) | Variation (Cavia porcellus [8]) | Variation (Cavia porcellus [9]) | Variation (Cavia porcellus [10]) | Variation (Cavia porcellus [11]) | Variation (Cavia porcellus [12]) | Variation (Cavia porcellus [13]) | Variation (Cavia porcellus [14])
1 | CCc1nc(N(C)C)ncc1C(=O)O | 4.47% | 0% | 14.69% | 6.17% | 2.44% | -7.69% | 1.11% | 0% | 0% | -4.79% | 0% | 0% | 22.03% | 6.67%
2 | CCOC(=O)c1cnc(N(C)C)nc1CC | -39.54% | 0% |  | -67.44% | 0% |  | -100% | -9.37% |  |  | -14.76% | -6.25% |  | -100%
3 | CCOC(=O)c1cnc(N(C)C)nc1C(F)(F)F | 10.67% | 7.15% | -47.85% | -3.61% | 11.26% | -19.35% | -6.66% | -3.23% | 0% | -6.66% | -3.61% | 0% | -60.44% | -30.35%
4 | CC(C)c1nc(N(C)C)ncc1C(=O)O | 7.13% | 1.79% | 16.41% | 7.79% | 4.06% | -28.57% | -14.28% | -3.13% | 0% | -17.58% | -10.71% | -3.13% | 23.17% | 11.77%
5 | COCc1nc(N(C)C)ncc1C(=O)O | 9.99% | 5.46% | 8.19% | 9.72% | 9.16% | -9.37% | -6.25% | 0% | 0% | -6.25% | -3.12% | 0% | 5.92% | 8.24%
6 | COCc1ccnc(N(C)C)n1 | 0% | 0% | -11.89% | -8.02% | 0% | -9.33% | -4% | -1.33% | 0% | 4% | -4% | 0% | -20.93% | -9.03%
7 | CN(C)c1ncc(C(=O)O)c(-c2ccccc2)n1 | 11.47% | 6.62% | 14.22% | 12.11% | 10.63% | -6.25% | -3.12% | 0% | 0% | -3.12% | 0% | 0% | 18.2% | 12.75%
8 | Cc1ccnc(N(C)C)n1 | 8.9% | 0% | 22.47% | 16.76% | 2.27% | -17.34% | 0% | 0% | 0% | -6.25% | 0% | 0% | -36.67% | 19.04%
9 | CCOC(=O)c1cnc(N(C)C)nc1C(C)C | 1.06% | 0% | -100% | -34.22% | 3.19% |  | -2.94% | -3.51% | -3.85% | -100% | -0.91% | -2.94% |  | -57.53%
10 | CCCc1nc(N(C)C)ncc1C(=O)OCC | -57.89% | 0% |  | -100% | -5.29% |  |  |  | 0% |  |  |  |  | 0%
11 | CN(C)c1ncc(C(=O)O)c(C(F)(F)F)n1 | 9.45% | 2.25% | 14.96% | 13.44% | 6.15% | -14.28% | -3.03% | -2.85% | 0% | -9.09% | -3.03% | 0% | 9.52% | 14.03%
12 | CCOC(=O)c1cnc(N(C)C)nc1C(C)(C)C | -12.52% | 0% |  | -50.08% | 2.08% |  | -100% | 4.76% | 0% |  | -7.64% | 0% |  | -100%
13 | CC(C)c1ccnc(N(C)C)n1 | -8.84% | 0% | -86.36% | -28.95% | 0% | -100% | -41.66% | -5.15% | 0% | -41.66% | -17.26% | -5.15% | -100% | -68.77%
14 | CCOC(=O)c1cnc(N(C)C)nc1-c1ccccc1 | 12.05% | 1.73% | -70.37% | 2.25% | 10.24% | -100% | -3.7% | 3.7% | 0% | -14.81% | 7.4% | 0% | -100% | -40.74%
15 | CN(C)c1nccc(C(F)(F)F)n1 | -12.62% | 0% | -83.03% | -30.94% | 2.47% | -100% | -22.58% | -3.23% | 0% | -32.26% | -3.68% | 0% | -100% | -67.95%
16 | CN(C)c1nccc(-c2ccccc2)n1 | 7.52% | 0% | -23.76% | 5.57% | 4.67% | -100% | 0% | 0% | 0% | -13.33% | 0% | 0% | -100% | -12.16%
17 | CN(C)c1nccc(C(C)(C)C)n1 | -5.56% | 0% | -34.94% | -24.35% | 1.13% | -40% | -16.66% | -6.66% | 0% | -30.01% | -13.33% | 0% | -35.14% | -37.31%
18 | CCc1ccnc(N(C)C)n1 | 15.05% | 5.39% | -43.95% | 9.21% | 9.91% | -42.41% | -14.95% | -3.03% | 0% | -28.91% | -4.77% | 0% | -84.45% | -10.54%
19 | CCCc1nc(N(C)C)ncc1C(=O)O | 11.21% | 5.38% | 19.73% | 15.72% | 8.66% | -4.28% | -2.85% | -2.85% | 0% | -5.71% | -2.85% | 0% | 23.61% | 18.35%
20 | CN(C)c1ncc(C(=O)O)cn1 | 7.54% | 3.76% | 8.34% | 10.48% | 6.36% | 6.25% | 3.44% | 3.12% | 0% | 3.44% | 3.44% | 0% | 9.64% | 9.39%

— ChEMBL document CHEMBL1129639, “Synthesis and cardiotonic activity of novel pyrimidine derivatives: crystallographic and quantum chemical studies” (J Med Chem, 1996)
